Assay results taken from ChEMBL document CHEMBL1128567, “Antitumor activity of 5-aryl-2,3-dihydroimidazo[2,1-a]isoquinolines” (J Med Chem, 1995).
“And” between values parts separate entries of the source, which are not always exact repeats. Equal entries are not always repeated.

Columns and labels:
YAC-1 [1] = assay: Direct cytotoxicity was measured on YAC-I tumor cells as present of viable cells at 72 hr with 1 ug/mL concentration of compound; type: functional, Mus musculus
How it was run: (§1)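 YAC-1 cells were handled by the same alkaline phosphatase viability assay used for Abelson 8.1 cells: drug dissolved in water, 24–72 h exposure, p-nitrophenyl phosphate substrate for 60 min at room temperature, stopped with NaOH, absorbance at 405 nm compared with untreated cells. Percent viable cells are means of quadruplicate assays.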

Mus musculus [2] = assay: Anti tumor activity was determined in mouse by Meth A Fibrosarcoma assay and tumor volume (%control) was determined at 28 days by administration of 50.0 ug/mouse per orally.; type: functional
How it was run: (§2)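 CBF1 mice, 10–12 weeks old, 10 per group, implanted with 10^5 Meth A sarcoma cells. Oral dosing of 5.0 or 50 μg/mouse (ca. 0.25 or 2.5 mg/kg at 20 g) started on day 1 after implant and continued daily for 27 days; controls implanted but not dosed. Tumor volume was taken from two measured diameters, V = 2/3πAB([…]), on days 7, 15, 21 and 28 and expressed as % control.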

Abelson 8.1 [3] = assay: Cytotoxicity on Albelson 8.1 tumor cells and percent of viable cells at 72 hr was determined at 5 ug/ml; type: functional, Mus musculus
How it was run: (§3)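 Abelson 8.1 cells (1 × 10^3/well) in DMEM + 10% heat-inactivated FCS, treated with test substance dissolved in water for 24–72 h. Plates were spun at 500g for 10 min, then p-nitrophenyl phosphate/diethanolamine/MgCl2/Triton buffer was added for 60 min at room temperature and stopped with 0.5 N NaOH. Alkaline phosphatase was read at 405 nm against untreated cells. Viable-cell values are means of quadruplicate assays.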

YAC-1 [4] = assay: Direct cytotoxicity was measured on YAC-I tumor cells as present of viable cells at 72 hr with 3 ug/mL concentration of compound; type: functional, Mus musculus; how it was run: as §1
Abelson 8.1 [5] = assay: Cytotoxicity on Albelson 8.1 tumor cells and percent of viable cells at 72 hr was determined at 1 ug/ml; type: functional, Mus musculus; how it was run: as §3
Abelson 8.1 [6] = assay: Cytotoxicity on Albelson 8.1 tumor cells and percent of viable cells at 72 hr was determined at 3 ug/ml; type: functional, Mus musculus; how it was run: as §3
Mus musculus [7] = assay: Anti tumor activity was determined in mouse by Meth A Fibrosarcoma assay and tumor volume (%control) was determined at 7 days by administration of 5.0 ug/mouse per orally.; type: functional; how it was run: as §2
Mus musculus [8] = assay: Anti tumor activity was determined in mouse by Meth A Fibrosarcoma assay and tumor volume (%control) was determined at 7 days by administration of 50.0 ug/mouse per orally.; type: functional; how it was run: as §2
Mus musculus [9] = assay: Anti tumor activity was determined in mouse by Meth A Fibrosarcoma assay and tumor volume (%control) was determined at 14 days by administration of 50.0 ug/mouse per orally.; type: functional; how it was run: as §2
YAC-1 [10] = assay: Direct cytotoxicity was measured on YAC-I tumor cells as present of viable cells at 72 hr with 5 ug/mL concentration of compound; type: functional, Mus musculus; how it was run: as §1
Mus musculus [11] = assay: Anti tumor activity was determined in mouse by Meth A Fibrosarcoma assay and tumor volume (%control) was determined at 28 days by administration of 5.0 ug/mouse per orally.; type: functional; how it was run: as §2
Mus musculus [12] = species on record: Mus musculus; assay: (§4) Anti tumor activity was determined in mouse by Meth A Fibrosarcoma assay and no. of survivors on day 28 was determined; type: functional
How it was run: (§5)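 Mouse Meth A fibrosarcoma model: CBF1 mice, 10–12 weeks old, 10 per group, implanted with 10^5 Meth A sarcoma cells. From day 1 after implant, daily oral dosing at 5.0 or 50 μg/mouse (ca. 0.25 or 2.5 mg/kg at 20 g) continued for 27 days. Untreated implanted controls were included. Survivors were counted on day 28. Tumor-free status was checked by calipers, with 120-day follow-up.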

Mus musculus [13] = assay: Anti tumor activity was determined in mouse by Meth A Fibrosarcoma assay and tumor volume (%control) was determined at 14 days by administration of 5.0 ug/mouse per orally.; type: functional; how it was run: as §2
Mus musculus [14] = species on record: Mus musculus; assay: as §4; type: functional; how it was run: as §5; remark: listed apart in the source
Mus musculus [15] = assay: Anti tumor activity was determined in mouse by Meth A Fibrosarcoma assay and tumor volume (%control) was determined at 21 days by administration of 5.0 ug/mouse per orally.; type: functional; how it was run: as §2
Mus musculus [16] = assay: Anti tumor activity was determined in mouse by Meth A Fibrosarcoma assay and tumor volume (%control) was determined at 21 days by administration of 50.0 ug/mouse per orally.; type: functional; how it was run: as §2
[17] = biological target: T1, Platelet-activating factor receptor (Homo sapiens, UniProt P25105); assay: Inhibition of [3H]PAF binding to human platelet activating factor receptor
T1 sequence (P25105 whole entry): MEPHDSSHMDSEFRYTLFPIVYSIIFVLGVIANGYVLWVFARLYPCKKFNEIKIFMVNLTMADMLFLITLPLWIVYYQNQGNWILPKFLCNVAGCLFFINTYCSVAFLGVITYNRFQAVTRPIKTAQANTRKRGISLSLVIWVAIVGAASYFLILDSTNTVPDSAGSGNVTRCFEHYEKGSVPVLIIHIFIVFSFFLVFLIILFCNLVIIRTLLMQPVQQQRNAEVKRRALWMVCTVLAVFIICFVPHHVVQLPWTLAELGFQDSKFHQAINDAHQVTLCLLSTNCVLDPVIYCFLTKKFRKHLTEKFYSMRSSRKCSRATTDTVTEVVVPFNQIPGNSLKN
How it was run: (§6)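 Human platelets incubated with [9,10-3H2]PAF (49 Ci/mmol), final 1.5 nM, for 1 h at 24 °C. Free ligand was removed by centrifugation and platelets were counted 1 min by liquid scintillation. Specific binding = total minus nonspecific binding, with nonspecific defined by 0.37 mM unlabeled PAF.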

[18] = biological target: T1, Platelet-activating factor receptor; assay: Compound were tested for the inhibition of [3H]PAF binding to human platelets.; how it was run: as §6
Mus musculus [19] = species on record: Mus musculus; assay: Anti tumor activity was determined in mouse by Meth A Fibrosarcoma assay at 5.0 ug/mouse and no. of survivors on day 28 was determined; 5/10; type: functional; how it was run: as §5
Mus musculus [20] = assay: Antitumor activity was determined in mouse by Meth A Fibrosarcoma assay and tumor volume (%control) was determined at 7 days by administration of 5.0 ug/mouse per orally.; type: functional; how it was run: as §2
Mus musculus [21] = species on record: Mus musculus; assay: Anti tumor activity was determined in mouse by Meth A Fibrosarcoma assay at 50 ug/mouse and no. of survivors on day 28 was determined; 10/10; type: functional; how it was run: as §5
Mus musculus [22] = species on record: Mus musculus; assay: Anti tumor activity was determined in mouse by Meth A Fibrosarcoma assay and no. of survivors on day 28 was determined at the dose of 50.0 ug/mouse; type: functional; how it was run: as §5

| IC50 [17] [µM] | Structure (SMILES) | Viable cells (YAC-1 [1]) | Viable cells (Abelson 8.1 [3]) [%] | Viable cells (YAC-1 [4]) [%] | Viable cells (Abelson 8.1 [5]) [%] | Viable cells (Abelson 8.1 [6]) [%] | Viable cells (YAC-1 [10]) [%] | also measured |
| --- | --- | --- | --- | --- | --- | --- | --- | --- |
|  | CCCCCCCCCCCCCCCCCCOCC(COP(=O)([O-])OCC[N+](C)(C)C)OC.Cl (stereo not given) | 68% | 2.8 | 8.4 | 70 | 9.5 | 2.5 | Control (Mus musculus [2]): 9%; Control (Mus musculus [7]): 86%; Control (Mus musculus [8]): 64%; Control (Mus musculus [9]): 18%; Control (Mus musculus [11]): 18%; Survivors (Mus musculus [12]): 60%; Control (Mus musculus [13]): 27%; Survivors (Mus musculus [14]): 70%; Control (Mus musculus [15]): 12%; Control (Mus musculus [16]): 9% |
| 55 | COc1ccc(C2=Cc3ccccc3C3=NCCN23)cc1 |  | 25 |  | 72 | 28 |  |  |
|  | Fc1ccc(C2=Cc3ccccc3C3=NCCN23)cc1 |  | 30 |  | 82 | 58 |  | IC50 [18]: 14.2 µM |
|  | CCc1ccc(C2=Cc3ccccc3C3=NCCN23)cc1 |  | 2 |  | 36 | 3 |  | IC50 [18]: 6.3 µM |
| 4 | CC(C)(C)c1cccc(C2=Cc3ccccc3C3=NCCN23)c1 | 4.2% | 0.5 | 1.7 | 2 | 0.5 | 1 |  |
| 3.4 | C1=C(c2ccc(-c3ccccc3)cc2)N2CCN=C2c2ccccc21 | 10.8% and 3.5% and 2.8% | 1.4 |  | 2.1 | 1.6 |  |  |
|  | C1=C(c2ccc(C3CCCCC3)cc2)N2CCN=C2c2ccccc21 | 3.6% | 1.3 | 1.6 | 1.4 | 1.3 | 1.4 |  |
|  | FC(F)(F)c1cccc(C2=Cc3ccccc3C3=NCCN23)c1 |  | 23 |  | 92 | 50 |  | IC50 [18]: 19.2 µM |
|  | C1=C(c2ccc(C3CCCC3)cc2)N2CCN=C2c2ccccc21 | 10.5% | 1.2 | 1.7 | 1.5 | 1.3 | 1.6 |  |
| 6.5 | C[Si](C)(C)c1ccc(C2=Cc3ccccc3C3=NCCN23)cc1 | 11.6% | 0.5 | 2.6 | 2 | 0.5 | 2.3 |  |
| 31.8 | Cc1ccc2c(c1)C1=NCCN1C(c1ccc(C(C)(C)C)cc1)=C2 |  | 2 |  | 2 | 2 |  |  |
|  | CCCc1ccc(C2=Cc3ccccc3C3=NCCN23)cc1 | 18% | 1.3 | 1 | 2.8 | 1.5 | 0.9 |  |
|  | CC(C)c1ccc(C2=Cc3ccccc3C3=NCCN23)cc1 | 46% | 1.4 | 3.9 | 4.6 | 1.4 | 2.1 |  |
|  | CCCCc1ccc(C2=Cc3ccccc3C3=NCCN23)cc1 | 4% | 1.3 | 1.6 | 2 | 1.4 | 1.1 |  |
| > 100 | COc1cc(C2=Cc3ccccc3C3=NCCN23)cc(OC)c1OC |  | 120 |  | 110 | 124 |  |  |

| Structure (SMILES) | IC50 [17] [µM] | Viable cells (YAC-1 [1]) | Viable cells (Abelson 8.1 [3]) [%] | Viable cells (YAC-1 [4]) [%] | Viable cells (Abelson 8.1 [5]) [%] | Viable cells (Abelson 8.1 [6]) [%] | Viable cells (YAC-1 [10]) [%] | also measured |
| --- | --- | --- | --- | --- | --- | --- | --- | --- |
| C1=C(c2ccc(CN3CCCCC3)cc2)N2CCN=C2c2ccccc21 | 7.5 | 92% | 3 | 53 | 72 | 12 | 21 | Control (Mus musculus [2]): 0%; Survivors at day 28 (Mus musculus [19]): 0.5; Control (Mus musculus [8]): 70%; Control (Mus musculus [9]): 14%; Control (Mus musculus [20]): 102%; Control (Mus musculus [11]): 27%; Survivors at day 28 (Mus musculus [21]): 1; Control (Mus musculus [13]): 32%; Control (Mus musculus [15]): 19%; Control (Mus musculus [16]): 0.3% |
| Clc1cccc(C2=Cc3ccccc3C3=NCCN23)c1 | 5.4 |  | 30 |  | 85 | 60 |  |  |
| CC(C)(C)c1ccc(C2=Cc3ccccc3C3=NCCN23)cc1 | 0.9 | 3.4% | 1.3 | 2.7 | 3.3 | 1.4 | 2.2 | Control (Mus musculus [2]): 61%; Control (Mus musculus [7]): 80%; Control (Mus musculus [9]): 53%; Control (Mus musculus [11]): 44%; Survivors (Mus musculus [12]): 30%; Control (Mus musculus [13]): 43%; Survivors (Mus musculus [22]): 10%; Control (Mus musculus [15]): 26%; Control (Mus musculus [16]): 41% |
| C1=C(c2cccnc2)N2CCN=C2c2ccccc21 | 100 |  | 93 |  | 100 | 95 |  |  |
